Assay results taken from ChEMBL document CHEMBL1255219, “Discovery of a β-d-2'-deoxy-2'-α-fluoro-2'-β-C-methyluridine nucleotide prodrug (PSI-7977) for the treatment of hepatitis C virus” (J Med Chem, 2010).

Assays:
Hepatitis C virus [1] = assay: Antiviral activity against HCV infected in human clone A cells assessed as inhibition of cellular rRNA replication at 50 uM; assay type: functional, Hepacivirus hominis
Hepatitis C virus [2] = assay: Antiviral activity against HCV infected in human clone A cells; assay type: functional, Hepacivirus hominis
Outline: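 Clone A replicon cells seeded at 1500 cells/well. Compounds serially diluted in G418-free culture medium and added, then incubated 4 days at 37 °C in 5% CO2. HCV RNA quantified by real-time RT-PCR as ΔCt relative to the mean no-drug control.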

Rattus norvegicus [3] = assay: AUC (0 to infinity) in rat liver assessed as 2'-F-2'-C-Methyluridine-5''-TP level at 50 mg/kg, po; assay type: ADME, organism-based; parameters: time infinity, dose 50 mg/kg, route oral; settings: in vivo
Outline: (§1)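 Rats given a single oral gavage dose of 50 mg/kg in 0.5% carboxymethylcellulose sodium, 5 mL/kg. Livers taken at 0.5, 1, 2, 4, 6 and 12 h after CO2 sacrifice and ice-cold saline perfusion, then snap-frozen. Homogenized in 3 volumes of cold 70% methanol with 20 mM EDTA/EGTA. Triphosphate measured by LC/MS/MS (ESI, MRM negative mode), noncompartmental analysis.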

Rattus norvegicus [4] = assay: Cmax in rat liver assessed as 2'-F-2'-C-Methyluridine-5''-TP level at 50 mg/kg, po; assay type: ADME, organism-based; parameters: dose 50 mg/kg, route oral; settings: in vivo; outline: as §1
[5] = Half life in simulated gastric fluid at pH 1.2 at 50 ug/mL; assay type: physicochemical
Outline: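 Compound at 50 μg/mL in simulated gastric fluid (pH 1.2) or simulated intestinal fluid (pH 7.5), 37 °C, 20 h. Injected by reverse-phase HPLC every 2 h, peak area at 260 nm. Percent parent remaining relative to 0 h, giving half-life.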

Rattus norvegicus [6] = assay: AUC (0 to t) in rat liver assessed as 2'-F-2'-C-Methyluridine-5''-TP level at 50 mg/kg, po; assay type: ADME, organism-based; parameters: dose 50 mg/kg, route oral; settings: in vivo; outline: as §1
Homo sapiens = organism: Homo sapiens; assay: Half life in human plasma at 100 uM
Rattus norvegicus [7] = assay: Tmax in rat liver assessed as 2'-F-2'-C-Methyluridine-5''-TP level at 50 mg/kg, po; assay type: ADME, organism-based; parameters: dose 50 mg/kg, route oral; settings: in vivo; outline: as §1
[8] = Half life in human liver S9 fraction at 100 uM; assay type: ADME, subcellular
Outline: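 Compound at 100 μM in 50 mM K2HPO4 pH 7.4 with 5 mM MgCl2. Started with 4 mg/mL human liver S9 at 37 °C. Samples at 0–24 h quenched with acetonitrile. Parent remaining measured by LC/MS/MS peak area relative to 0 h, and half-life calculated.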

[9] = Half life in simulated intestinal fluid of pH 7.5 at 50 ug/mL; assay type: physicochemical
Outline: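 Compound at 50 μg/mL in simulated gastric fluid (pH 1.2) or simulated intestinal fluid (pH 7.5), 37 °C, 20 h. Injected by reverse-phase HPLC every 2 h, peak area at 260 nm.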

| SMILES | inhibition at 50 µM (Hepatitis C virus [1]) | EC90 (Hepatitis C virus [2]; Hepatitis C virus) | further results |
| --- | --- | --- | --- |
| COC(=O)[C@H](C)NP(=O)(OC[C@H]1O[C@@H](n2ccc(=O)[nH]c2=O)[C@](C)(F)[C@@H]1O)Oc1ccc(F)cc1 (stereo partly drawn) | 16.8% | 690 nM | – |
| COC(=O)[C@H](Cc1ccccc1)NP(=O)(OC[C@H]1O[C@@H](n2ccc(=O)[nH]c2=O)[C@](C)(F)[C@@H]1O)Oc1ccccc1 (stereo partly drawn) | 20.6% | 57600 nM | – |
| CCOC(=O)[C@H](C)NP(=O)(OC[C@H]1O[C@@H](n2ccc(=O)[nH]c2=O)[C@](C)(F)[C@@H]1O)Oc1ccccc1 (stereo partly drawn) | 36.9% | 980 nM | – |
| COC(=O)[C@H](C)NP(=O)(OC[C@H]1O[C@@H](n2ccc(=O)[nH]c2=O)[C@](C)(F)[C@@H]1O)Oc1ccc(Br)cc1 (stereo partly drawn) | 30.8% | 2110 nM | – |
| COC(=O)[C@H](C)NP(=O)(OC[C@H]1O[C@@H](n2ccc(=O)[nH]c2=O)[C@](C)(F)[C@@H]1O)Oc1ccc(Cl)cc1Cl (stereo partly drawn) | 10.9% | 690 nM | – |
| C[C@H](NP(=O)(OC[C@H]1O[C@@H](n2ccc(=O)[nH]c2=O)[C@](C)(F)[C@@H]1O)Oc1ccc(Cl)cc1)C(=O)OC1CCCCC1 (stereo partly drawn) | 66.9% | 54 nM | – |
| COC(=O)CNP(=O)(OC[C@H]1O[C@@H](n2ccc(=O)[nH]c2=O)[C@](C)(F)[C@@H]1O)Oc1ccccc1 (stereo partly drawn) | 0% | 22100 nM | – |
| COC(=O)[C@H](Cc1c[nH]c2ccccc12)NP(=O)(OC[C@H]1O[C@@H](n2ccc(=O)[nH]c2=O)[C@](C)(F)[C@@H]1O)Oc1ccccc1 (stereo partly drawn) | 68.4% | 15600 nM | – |
| CC[C@H](NP(=O)(OC[C@H]1O[C@@H](n2ccc(=O)[nH]c2=O)[C@](C)(F)[C@@H]1O)Oc1ccccc1)C(=O)OC (stereo partly drawn) | 0% | 1610 nM | – |
| C[C@H](NP(=O)(OC[C@H]1O[C@@H](n2ccc(=O)[nH]c2=O)[C@](C)(F)[C@@H]1O)Oc1ccccc1)C(=O)Oc1ccccc1 (stereo partly drawn) | 0% | 18500 nM | – |
| CC(C)OC(=O)[C@H](C)NP(=O)(OC[C@H]1O[C@@H](n2ccc(=O)[nH]c2=O)[C@](C)(F)[C@@H]1O)Oc1ccc(F)cc1 (stereo partly drawn) | 0% | 770 nM | AUC (Rattus norvegicus [3]): 7375 ng·h/g; Cmax (Rattus norvegicus [4]): 519 ng/g; half-life at 50 ug/mL [5]: > 20 h; AUC (Rattus norvegicus [6]): 6140 ng·h/g; half-life at 100 µM (Homo sapiens): > 24 h; Tmax (Rattus norvegicus [7]): 6 h; half-life at 100 µM [8]: 0.42 h; half-life at 50 ug/mL [9]: > 20 h |
| CCCCOC(=O)[C@H](C)NP(=O)(OC[C@H]1O[C@@H](n2ccc(=O)[nH]c2=O)[C@](C)(F)[C@@H]1O)Oc1ccccc1 (stereo partly drawn) | 79.6% | 90 nM | – |
| COC(=O)[C@@H](NP(=O)(OC[C@H]1O[C@@H](n2ccc(=O)[nH]c2=O)[C@](C)(F)[C@@H]1O)Oc1ccccc1)C(C)C (stereo partly drawn) | 0% | > 50000 nM | – |
| CC(C)OC(=O)C(C)N[P@](=O)(OC[C@H]1O[C@@H](n2ccc(=O)[nH]c2=O)[C@](C)(F)[C@@H]1O)Oc1ccccc1 (single isomer, unassigned) [SOFOSBUVIR] | – | – | EC90 (Hepatitis C virus [2]): > 50000 nM |
| CCCCCOC(=O)[C@H](C)NP(=O)(OC[C@H]1O[C@@H](n2ccc(=O)[nH]c2=O)[C@](C)(F)[C@@H]1O)Oc1ccccc1 (stereo partly drawn) | 92% | > 50000 nM | – |
| CCC(C)OC(=O)[C@H](C)NP(=O)(OC[C@H]1O[C@@H](n2ccc(=O)[nH]c2=O)[C@](C)(F)[C@@H]1O)Oc1ccccc1 (stereo partly drawn) | 93.8% | 60 nM | – |
| C[C@H](NP(=O)(OC[C@H]1O[C@@H](n2ccc(=O)[nH]c2=O)[C@](C)(F)[C@@H]1O)Oc1ccccc1)C(=O)OCc1ccccc1 (stereo partly drawn) | 74.3% | 130 nM | – |
| C[C@H](NP(=O)(OC[C@H]1O[C@@H](n2ccc(=O)[nH]c2=O)[C@](C)(F)[C@@H]1O)Oc1ccccc1)C(=O)OCCF (stereo partly drawn) | 43.8% | 1720 nM | – |

| SMILES | inhibition at 50 µM (Hepatitis C virus [1]) | EC90 (Hepatitis C virus [2]; Hepatitis C virus) | further results |
| --- | --- | --- | --- |
| COC(=O)[C@H](C)NP(=O)(OC[C@H]1O[C@@H](n2ccc(=O)[nH]c2=O)[C@](C)(F)[C@@H]1O)Oc1cccc2ccccc12 (stereo partly drawn) | 95.4% | 90 nM | – |
| COC(=O)C(C)(C)NP(=O)(OC[C@H]1O[C@@H](n2ccc(=O)[nH]c2=O)[C@](C)(F)[C@@H]1O)Oc1ccc(F)cc1 (stereo partly drawn) | 0% | 2200 nM | – |
| C[C@H](NP(=O)(OC[C@H]1O[C@@H](n2ccc(=O)[nH]c2=O)[C@](C)(F)[C@@H]1O)Oc1ccccc1)C(=O)OCC(F)F (stereo partly drawn) | 38.3% | 6800 nM | – |
| CCOC(=O)[C@H](C)NP(=O)(OC[C@H]1O[C@@H](n2ccc(=O)[nH]c2=O)[C@](C)(F)[C@@H]1O)Oc1ccc(F)cc1 (stereo partly drawn) | 55.3% | 760 nM | AUC (Rattus norvegicus [3]): 5423 ng·h/g; Cmax (Rattus norvegicus [4]): 291 ng/g; half-life at 50 ug/mL [5]: 17 h; AUC (Rattus norvegicus [6]): 4191 ng·h/g; half-life at 100 µM (Homo sapiens): > 8 h; Tmax (Rattus norvegicus [7]): 4 h; half-life at 100 µM [8]: 0.23 h; half-life at 50 ug/mL [9]: > 20 h |
| CCOC(=O)[C@H](C)NP(=O)(OC[C@H]1O[C@@H](n2ccc(=O)[nH]c2=O)[C@](C)(F)[C@@H]1O)Oc1ccc(Cl)cc1 (stereo partly drawn) | 0% | 390 nM | – |
| C[C@H](NP(=O)(OC[C@H]1O[C@@H](n2ccc(=O)[nH]c2=O)[C@](C)(F)[C@@H]1O)Oc1ccccc1)C(=O)OCc1ccc(F)cc1 (stereo partly drawn) | 0% | 240 nM | – |
| CCOP(=O)(N[C@@H](C)C(=O)OC)OC[C@H]1O[C@@H](n2ccc(=O)[nH]c2=O)[C@](C)(F)[C@@H]1O (stereo partly drawn) | 16.8% | > 50000 nM | – |
| C[C@H](NP(=O)(OC[C@H]1O[C@@H](n2ccc(=O)[nH]c2=O)[C@](C)(F)[C@@H]1O)Oc1ccc(Br)cc1)C(=O)OC1CCCCC1 (stereo partly drawn) | 91.5% | 39 nM | – |
| CC(C)C(=O)OC[C@H]1O[C@@H](n2ccc(N)nc2=O)[C@](C)(F)[C@@H]1OC(=O)C(C)C [MERICITABINE] | 0% | 3900 nM | – |
| COC(=O)[C@H](C)NP(=O)(OC[C@H]1O[C@@H](n2ccc(=O)[nH]c2=O)[C@](C)(F)[C@@H]1O)Oc1ccc(Cl)c(Cl)c1 (stereo partly drawn) | 63.7% | 450 nM | – |
| COC(=O)C1(NP(=O)(OC[C@H]2O[C@@H](n3ccc(=O)[nH]c3=O)[C@](C)(F)[C@@H]2O)Oc2ccc(F)cc2)CC1 (stereo partly drawn) | 0% | > 50000 nM | – |
| CCOC(=O)[C@H](C)NP(=O)(OC[C@H]1O[C@@H](n2ccc(=O)[nH]c2=O)[C@](C)(F)[C@@H]1O)Oc1ccc(Br)cc1 (stereo partly drawn) | 80.5% | 360 nM | – |
| COC(=O)[C@H](C)NP(=O)(OC[C@H]1O[C@@H](n2ccc(=O)[nH]c2=O)[C@](C)(F)[C@@H]1O)Oc1ccc(Cl)cc1 (stereo partly drawn) | 62.8% | 580 nM | – |
| COC(=O)[C@H](CC(C)C)NP(=O)(OC[C@H]1O[C@@H](n2ccc(=O)[nH]c2=O)[C@](C)(F)[C@@H]1O)Oc1ccccc1 (stereo partly drawn) | 0% | 5400 nM | – |
| C[C@H](NP(=O)(OC[C@H]1O[C@@H](n2ccc(=O)[nH]c2=O)[C@](C)(F)[C@@H]1O)Oc1ccccc1)C(=O)OC1CCCCC1 (stereo partly drawn) | 61% | 250 nM | AUC (Rattus norvegicus [3]): 8831 ng·h/g; Cmax (Rattus norvegicus [4]): 557 ng/g; half-life at 50 ug/mL [5]: 17 h; AUC (Rattus norvegicus [6]): 6487 ng·h/g; half-life at 100 µM (Homo sapiens): > 24 h; Tmax (Rattus norvegicus [7]): 2 h; half-life at 100 µM [8]: 1.4 h; half-life at 50 ug/mL [9]: > 20 h |
| CC(C)OC(=O)[C@H](C)NP(=O)(OC[C@H]1O[C@@H](n2ccc(=O)[nH]c2=O)[C@](C)(F)[C@@H]1O)Oc1ccc(Br)cc1 (stereo partly drawn) | 0% | 570 nM | – |
| COC(=O)[C@H](CCSC)NP(=O)(OC[C@H]1O[C@@H](n2ccc(=O)[nH]c2=O)[C@](C)(F)[C@@H]1O)Oc1ccccc1 (stereo partly drawn) | 24.1% | 60100 nM | – |
